Test results taken from ChEMBL document CHEMBL4330057, “Second generation of diazachrysenes: Protection of Ebola virus infected mice and mechanism of action” (Eur J Med Chem, 2019).
pEC50: −log10 of the molar value.

What was measured:
Ebolavirus [1] = assay: Antiviral activity against Ebolavirus H. sapiens-wt/1995/Kikwit-9510621 infected in human HeLa cells assessed as inhibition of viral infection pretreated for 2 hrs followed by viral infection and measured after 48 hrs by EboV GP immunostaining based high content imaging analysis; format: functional, organism-based; details: for EC90 / pEC50: Orthoebolavirus, H. sapiens-wt/1995/Kikwit-9510621, HeLa; for pEC50: read-out: EC50
[2] = Cytotoxicity against human HeLa cells after 2 hrs by high content imaging analysis; format: cell-based
[3] = Selectivity index, ratio of CC50 for human HeLa cells to EC50 for Ebolavirus H. sapiens-wt/1995/Kikwit-9510621 infected in human HeLa cells; format: toxicity, cell-based; details: read-out: Ratio CC50/EC50
[4] = Apparent permeability from apical to basolateral side in MDCK cells; format: ADME, cell-based, Canis lupus familiaris; details: dog
Method in brief: (§1)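 Apparent permeability measured in MDCK cell monolayers, apical→basolateral and basolateral→apical directions, three biological replicates.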

[5] = Apparent permeability from basolateral to apical side in MDCK cells; format: ADME, cell-based, Canis lupus familiaris; details: dog; method in brief: as §1
Ebolavirus [6] = assay: Antiviral activity against Ebolavirus infected in mouse assessed as protection against viral infection at 20 mg/kg/day relative to control; format: functional
Ebolavirus [7] = assay: Antiviral activity against Ebolavirus; format: functional, organism-based; details: Orthoebolavirus
Ebolavirus [8] = assay: Antiviral activity against Ebolavirus infected in mouse assessed as protection against viral infection at 300 mg/kg/day relative to control; format: functional
Ebolavirus [9] = assay: Antiviral activity against Ebolavirus infected in mouse assessed as protection against viral infection at 24 mg/kg/day relative to control; format: functional

NCCCCNc1ccnc2c1ccc1c2ccc2c(NCCCCN)ccnc21
EC90 (Ebolavirus [1]): 23.5 µM | pEC50 (Ebolavirus [1]): 5.00 | CC50 at 2 h [2]: > 10 µM | selectivity ratio [3]: > 1

c1cc(NCCCCN2CCOCC2)c2nccc(NCCCCN3CCOCC3)c2n1
EC90 (Ebolavirus [1]): 9.9 µM | pEC50 (Ebolavirus [1]): 5.65 | CC50 at 2 h [2]: > 25 µM | selectivity ratio [3]: > 11.2

CC(C)NCC(O)COc1cccc2ccccc12 (stereo not drawn) [PROPRANOLOL]
Papp A→B [4]: 377 to 390 nm/s | Papp B→A [5]: 416 to 429 nm/s

CCN(CC)CCCC(C)Nc1ccnc2cccnc12 (stereo not drawn)
pEC50 (Ebolavirus [1]): 5.00

CCN(CC)CCNc1ccnc2c(NCCN(CC)CC)ccnc12
EC90 (Ebolavirus [1]): 62.6 µM | pEC50 (Ebolavirus [1]): 4.85 | CC50 at 2 h [2]: > 25 µM | selectivity ratio [3]: > 1.8

Clc1ccc2c(NCCCCNc3ccnc4cccnc34)ccnc2c1
EC90 (Ebolavirus [1]): 13 µM | pEC50 (Ebolavirus [1]): 5.54 | CC50 at 2 h [2]: > 25 µM | selectivity ratio [3]: > 8.7

CN[C@H]1CC[C@@H](c2ccc(Cl)c(Cl)c2)c2ccccc21 [SERTRALINE]
Activity (Ebolavirus [6]): 70%

OC(CNc1ccnc2c(NCC(O)CN3CCOCC3)ccnc12)CN1CCOCC1 (stereo not drawn)
EC50 (Ebolavirus [1]): Not Active

Nc1ncnc2c(C[C@@H]3N[C@H](CO)[C@@H](O)[C@H]3O)c[nH]c12
pEC50 (Ebolavirus [7]): 4.93 to 5.47 | Activity (Ebolavirus [8]): 100%

COc1cc2nc(N3CCN(C(=O)c4ccco4)CC3)nc(N)c2cc1OC [PRAZOSIN]
Papp A→B [4]: 276 to 300 nm/s | Papp B→A [5]: 486 to 589 nm/s

OC(CNc1ccnc2cccnc12)CN1CCOCC1 (stereo not drawn)
EC50 (Ebolavirus [1]): Not Active

CC(C)COCC(CN(Cc1ccccc1)c1ccccc1)N1CCCC1 (stereo not drawn) [BEPRIDIL]
Activity (Ebolavirus [9]): 100%

c1cc(NCCN2CCOCC2)c2nccc(NCCN3CCOCC3)c2n1
EC50 (Ebolavirus [1]): Not Active | CC50 at 2 h [2]: > 25 µM

CCN(CC)CCCNc1ccnc2c1ccc1c2ccc2c(NCCN3CCOCC3)ccnc21
EC90 (Ebolavirus [1]): 4.85 µM | pEC50 (Ebolavirus [1]): 6.10 | CC50 at 2 h [2]: > 10 µM | selectivity ratio [3]: > 12.6
